# FGF22 binding: shifts melting point of recombinant human FGF22; AID 651658; activity (Tm shift, normalised), % at 9.99 µM; 340,000 tested, 1.5% active; recombinant FGF22 thermal shift, SYPRO orange fluorescence; percent of sucrose octasulfate shift, DMSO zero;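 active = mean Tm shift, scaled 0 neutral to 100 positive control, at about 1.3% or above, every replicate too, limit read from the data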
# Target sequence (Q9HCT0 whole entry, looked up): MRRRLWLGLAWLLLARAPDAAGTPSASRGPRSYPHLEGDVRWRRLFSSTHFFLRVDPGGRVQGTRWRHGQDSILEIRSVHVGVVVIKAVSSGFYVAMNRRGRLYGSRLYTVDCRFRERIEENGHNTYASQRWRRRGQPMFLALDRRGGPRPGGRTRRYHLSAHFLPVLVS
# NR2E3 ag-1: human photoreceptor-specific nuclear receptor agonism; CHO-S Gal4-NCOR/VP16-NR2E3 two-hybrid, luciferase; inhibition of corepressor binding, % at 3.98 µM; 360,000 tested, 0.35% active; AID 602229;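 active = inhibition above the mean of all tested compounds plus 3 SD, cut at about 70% in these data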;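 note: 0% = DMSO with NR2E3 transfected cells and 100% = cells lacking NR2E3 construct; higher means lower luciferase signal from less NR2E3 corepressor binding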
# NR2E3 ag-2: NR2E3 (human) agonism; GST-NR2E3/biotin-RetCOR TR-FRET, 1536-well; 320,000 tested, 0.12% active; inhibition of corepressor binding, % at 4.78 µM; AID 2300;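 active = percent inhibition above the cutoff of mean plus 3 SD of all tested compounds, set per screening campaign, cut at about 20% in these data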;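 note: 0% = DMSO wells and 100% = biotin wells as full block of FRET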
#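 System: GST-tagged NR2E3 plus biotinylated RetCOR corepressor; Buffer or medium: pH 7.5 Tris-based buffer; Probe or stimulus: RetCOR corepressor, biotinylated, 7 nM; Doses: compound at 4.8 µM, single dose; Schedule: 5 h incubation at 4 °C; Technique: time-resolved FRET; Evaluation: percent inhibition of TR-FRET ratio; Replication: one well per compound, singlicate testing.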
# miR122 inh: inhibitors of miR-122 in Huh7 cells; AID 602342; Huh7 miR-122 Renilla luciferase sensor, 48 h; neutral wells = 0, positive control = 100; 340,000 tested, 0.3% active; activation (reporter increase), % at 12.5 µM;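 active = mean replicate activation score at least 90 and every replicate individually at or above 90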;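 note: higher luciferase means less miR-122 activity so hits act as miR-122 inhibitors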
# Jurkat NFkB inh: inhibitors of the PMA/ionomycin-induced NF-kB reporter in Jurkat cells. PMA/ionomycin-induced NF-kB luciferase reporter, luminescence. inhibition, % at 4 µM. 330,000 tested, 0.53% active; in the data active = inhibition above about 50%
# 697 NFkB inh: inhibitors of the PMA/ionomycin-induced NF-kB reporter in 697 B cells; 330,000 tested, 0.33% active; 697 B-cell NF-kB luciferase reporter, 16 h; inhibition, % at 4 µM; in the data active = inhibition above about 35%
# Starred values were filed as active, the others as inactive; . = no result given; [ ] = dose if it differs, or a comment. Only some compounds are listed: those with a hit (about 2.2% of all), similar ones and a draw of the others.
SMILES,FGF22 binding,NR2E3 ag-1,NR2E3 ag-2,miR122 inh,Jurkat NFkB inh,697 NFkB inh
N#CNC(=Nc1cccc(F)c1)SCc1ccccc1,44*,-65,0,.,3,11
C[C@H]1CN([C@@H](C)CO)C(=O)c2cc(-c3ccccc3)cnc2O[C@H]1CN(C)C(=O)c1ccccn1,0,.,.,12[16.7 µM],.,.
COc1cccc(CNC(=O)COC(=O)c2c(NC(C)=O)sc(C)c2C)c1,43*,-3,.,-2,2,9
N#C[C@@H]1[C@@H](c2ccccc2)[C@H](CO)N1C(=O)c1cccnc1,0,.,.,.,.,.
Cc1ccc(S(=O)(=O)N(C)CCN(C)S(=O)(=O)c2ccc(C)cc2)cc1,43*,-4,.,1,.,.
O=C(N/N=C1\CCCc2oc(C(=O)O)cc21)c1ccccc1,43*,-91,-3,6,-25,-2
Cc1ccc(S(=O)(=O)c2cccc(S(=O)(=O)N3CCCC3)c2)cc1S(=O)(=O)N1CCCC1,.,16,2,110*,17,-9
Cc1ccc(Nc2ccc(NCc3ccccc3)nn2)cc1C,.,-80,3,3,-30,-24
Cc1cccc(Nc2nc(-c3cccs3)cs2)n1,.,-136,1,0,-142,-138
Cc1ccc(S(=O)(=O)NCC(=O)NCC(=O)OCC(=O)NC(=O)NC(C)(C)C)cc1C,43*,-39,2,.,10,-10
COC(=O)c1c(NC(=O)Cc2ccccc2)sc(C)c1C,.,-6,-1,.,-21,-17
COC(=O)COc1cccc2c(=O)n(CC(=O)N3CCC(C)CC3)ccc12,0,2,-3,-3,-10,3
COc1ccc(NC(=O)Nc2ccc3c(c2)C(=O)N([C@H](C)CO)C[C@H](C)[C@H](CN(C)S(=O)(=O)c2ccc(OC)cc2)OCCCC[C@H](C)O3)cc1,0,.,.,-2[16.7 µM],.,.
COc1ccc(N2CCN(C(=O)C3CCCN(S(=O)(=O)c4ccc5c(c4)oc(=O)n5C)C3)CC2)cc1 (configuration not stated),0,10,0,-2,25,-4
C[C@H](CO)N1C[C@H](C)[C@@H](CN(C)C(=O)Nc2ccc(F)cc2)Oc2ccc(NC(=O)Nc3ccc(F)cc3)cc2CC1=O,0,.,.,6[16.7 µM],.,.
COc1ccc(/C=N/NC(=O)c2sc(C)nc2C)cc1,43*,-81,3,6,6,-14
NS(=O)(=O)c1ccc(CCNC(=O)c2cc(-c3ccccn3)nc3ccc(Br)cc23)cc1,43*,4,-119,.,-7,17
Cc1ccc(C)c(S(=O)(=O)NCc2ccncc2)c1,.,13,9,67,15,-44
CC(=O)Nc1ccc(-c2csc(NC(=O)CCCc3cccs3)n2)cc1,2.1*,1,-4,-2,0,2
C[C@H](CO)N1C[C@H](C)[C@@H](CN(C)C(=O)Nc2ccccc2)Oc2c(NC(=O)C3CCOCC3)cccc2C1=O,0,.,.,5[16.7 µM],.,.
CS(=O)(=O)c1ccc2nc(NC(=O)c3cc(-c4ccccc4)nn3-c3ccccc3)sc2c1,43*,1,0,-6,3,-4
CCOC(=O)C1=C(C)N=c2s/c(=C\c3ccc(OCC(=O)O)cc3)c(=O)n2C1c1ccc(Cl)cc1 (configuration not stated),0,1,.,-9,-11,13
O=C(COc1ccccc1)NNc1nc2c(F)cc(F)cc2s1,0,-11,0,.,1,5
C[C@@H]1CN([C@H](C)CO)C(=O)Cc2cc(NS(=O)(=O)c3ccccc3)ccc2O[C@H]1CN(C)Cc1ccc(C(=O)Nc2ccccc2N)cc1,0,.,.,.,.,.
CCN(C(=O)CSc1nc2cc(Cl)ccc2c(=O)n1Cc1ccco1)C1CCS(=O)(=O)C1 (configuration not stated),44*,-7,-1,.,2,2
Cc1ccc(NC(=O)c2sc(=S)n(-c3cc(C)ccc3F)c2N)cc1,43*,-11,3,0,4,-12
COc1ccc(-c2c[n+](CC(=O)c3cccs3)c3n2CCC3)cc1,0,1,-1,.,13,-5

# Compound activity as filed in PubChem BioAssay.
